From ChEMBL document CHEMBL4402598, “Design and Synthesis of Bitopic 2-Phenylcyclopropylmethylamine (PCPMA) Derivatives as Selective Dopamine D3 Receptor Ligands” (J Med Chem, 2020)

Tests used:
[1] = molecular target: T1, 5-hydroxytryptamine receptor 2C (Homo sapiens, UniProt P28335); assay: Displacement of [3H]-Mesulergine from recombinant human 5HT2C receptor expressed in HEKT cell membranes measured after 90 mins by microbeta scintillation counting method
T1 sequence (P28335 whole entry): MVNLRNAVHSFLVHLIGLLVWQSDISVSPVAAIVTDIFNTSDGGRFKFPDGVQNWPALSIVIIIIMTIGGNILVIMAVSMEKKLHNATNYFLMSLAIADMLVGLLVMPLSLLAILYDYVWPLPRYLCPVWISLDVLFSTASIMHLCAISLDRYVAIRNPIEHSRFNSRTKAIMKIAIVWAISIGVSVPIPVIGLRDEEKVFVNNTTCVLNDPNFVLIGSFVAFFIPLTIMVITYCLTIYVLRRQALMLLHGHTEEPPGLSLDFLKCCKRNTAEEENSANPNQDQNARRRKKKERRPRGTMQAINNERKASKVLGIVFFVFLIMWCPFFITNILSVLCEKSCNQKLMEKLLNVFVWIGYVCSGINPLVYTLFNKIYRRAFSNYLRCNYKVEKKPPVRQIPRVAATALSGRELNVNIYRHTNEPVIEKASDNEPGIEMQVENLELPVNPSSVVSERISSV

[2] = molecular target: T1, 5-hydroxytryptamine receptor 2C; assay: Agonist activity at human 5HT2C receptor stably expressed in HEK293 cells co-expressing Gq assessed as induction of calcium mobilization measured at 1 sec interval for 60 secs by Fluo-4 calcium dye based FLIPR assay; format: functional, cell-based
Summary of the method: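 HEK293 cells stably expressing 5-HT2C, plated overnight in DMEM with 1% dialyzed FBS (15,000 cells/well), loaded with Fluo-4 Direct in HBSS/20 mM HEPES pH 7.4/2.5 mM probenecid for 50 min at 37 °C, then 10 min at room temperature. FLIPR read 1/s for 2 min; 10 s baseline subtracted from peak within 60 s; fold of basal. Mean of ≥3 experiments.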

D(4) dopamine receptor = molecular target: T2, D(4) dopamine receptor (Homo sapiens, UniProt P21917); assay: Displacement of [3H]-N-methylspiperone from recombinant human D4 receptor stably expressed in HEK cell membranes measured after 90 mins by microbeta scintillation counting method
T2 sequence (P21917 whole entry): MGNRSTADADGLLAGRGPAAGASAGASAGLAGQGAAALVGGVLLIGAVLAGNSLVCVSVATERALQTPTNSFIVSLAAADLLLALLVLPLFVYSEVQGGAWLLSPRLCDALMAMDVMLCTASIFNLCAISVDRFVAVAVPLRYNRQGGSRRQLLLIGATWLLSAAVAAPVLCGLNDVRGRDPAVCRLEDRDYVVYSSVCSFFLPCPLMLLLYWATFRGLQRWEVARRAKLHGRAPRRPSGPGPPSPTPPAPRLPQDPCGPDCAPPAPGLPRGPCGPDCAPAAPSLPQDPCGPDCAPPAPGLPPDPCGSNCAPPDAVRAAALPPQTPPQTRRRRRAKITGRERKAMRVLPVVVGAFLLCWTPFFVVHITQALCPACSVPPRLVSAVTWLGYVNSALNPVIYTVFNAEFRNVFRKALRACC

[3] = molecular target: 5-hydroxytryptamine receptor 2B (Homo sapiens, UniProt P41595); assay: Agonist activity at 5HT2B receptor (unknown origin) expressed in HEK293 cells co-expressing Gq assessed as induction of calcium mobilization measured at 1 sec interval for 60 secs by Fluo-4 calcium dye based FLIPR assay; format: cell-based; details: hek293, 1 min
D(1B) dopamine receptor = D(1B) dopamine receptor (Homo sapiens, UniProt P21918); assay: Displacement of [3H]-SCH23390 from recombinant human D5 receptor transiently expressed in HEKT cell membranes measured after 90 mins by microbeta scintillation counting method
D(2) dopamine receptor = D(2) dopamine receptor (Homo sapiens, UniProt P14416); assay: Displacement of [3H]-N-methylspiperone from recombinant human D2 receptor stably expressed in fibroblast cell membranes measured after 90 mins by microbeta scintillation counting method
D(1A) dopamine receptor = D(1A) dopamine receptor (Homo sapiens, UniProt P21728); assay: Displacement of [3H]-SCH23390 from recombinant human D1 receptor transiently expressed in HEKT cell membranes measured after 90 mins by microbeta scintillation counting method
[4] = molecular target: 5-hydroxytryptamine receptor 2A (Homo sapiens, UniProt P28223); assay: Agonist activity at 5HT2A receptor (unknown origin) expressed in HEK293 cells co-expressing Gq assessed as induction of calcium mobilization measured at 1 sec interval for 60 secs by Fluo-4 calcium dye based FLIPR assay; format: cell-based; details: hek293, 1 min
[5] = AUC (0 to t) in ICR mouse at 5 mg/kg, iv by LC-MS/MS analysis; format: ADME, organism-based; details: in vivo
Summary of the method: (§1)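 Male ICR mice (6-8 weeks, ~25 g) dosed with compound dissolved in saline, 5 mg/kg iv or 10 mg/kg po, nine animals per group. Samples stored at -80 °C; drug quantified by LC-MS/MS.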

[6] = Tmax in ICR mouse at 10 mg/kg, po by LC-MS/MS analysis; format: ADME, organism-based; details: in vivo; summary of the method: as §1
[7] = Drug level in ICR mouse brain at 5 mg/kg, iv measured after 0.5 hrs by LC-MS/MS analysis; format: ADME, organism-based
Summary of the method: (§2)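 Male ICR mice (6-8 weeks, ~25 g) received compound in saline, 5 mg/kg iv or 10 mg/kg po. Brains collected at 0.5 and 2.0 h, saline-washed, weighed, homogenized in cold 50% methanol (1 g:3 mL). Plasma prepared from orbital blood. Samples held at -80 °C; LC-MS/MS quantitation. Brain/plasma ratio calculated from the two concentrations.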

[8] = Ratio of drug level in ICR mouse brain to plasma at 10 mg/kg, po measured after 0.5 hrs by LC-MS/MS analysis; format: ADME, organism-based; details: read-out: BPR; summary of the method: as §2
[9] = MRT in ICR mouse at 5 mg/kg, iv by LC-MS/MS analysis; format: ADME, organism-based; details: in vivo; summary of the method: as §1
[10] = Clearance in ICR mouse at 5 mg/kg, iv by LC-MS/MS analysis; format: ADME, organism-based; details: in vivo; summary of the method: as §1
[11] = Drug level in ICR mouse plasma at 5 mg/kg, iv measured after 0.5 hrs by LC-MS/MS analysis; format: ADME, organism-based; summary of the method: as §2
[12] = Ratio of drug level in ICR mouse brain to plasma at 5 mg/kg, iv measured after 2 hrs by LC-MS/MS analysis; format: ADME, organism-based; details: read-out: BPR; summary of the method: as §2
[13] = Oral bioavailability in ICR mouse at 10 mg/kg by LC-MS/MS analysis; format: ADME, organism-based; details: in vivo; summary of the method: as §1
[14] = MRT in ICR mouse at 10 mg/kg, po by LC-MS/MS analysis; format: ADME, organism-based; details: in vivo; summary of the method: as §1
[15] = Drug level in ICR mouse brain at 10 mg/kg, po measured after 2 hrs by LC-MS/MS analysis; format: ADME, organism-based; summary of the method: as §2
[16] = molecular target: T1, 5-hydroxytryptamine receptor 2C; assay: Antagonist activity at human 5HT2C receptor stably expressed in HEK293 cells co-expressing Gq assessed as inhibition of 5-HT-induced calcium mobilization preincubated for 15 mins followed by 5-HT addition and measured at 1 sec interval for 60 secs by Fluo-4 calcium dye based FLIPR assay; format: functional, cell-based
Summary of the method: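 5-HT2C stably transfected HEK293 cells, loaded with Fluo-4 Direct (HBSS, 20 mM HEPES pH 7.4, 2.5 mM probenecid; 50 min 37 °C, 10 min room temperature). Test compound added, then 5-HT (final 1 nM) 15 min later.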

[17] = AUC (0 to t) in ICR mouse at 10 mg/kg, po by LC-MS/MS analysis; format: ADME, organism-based; details: in vivo; summary of the method: as §1
[18] = Drug level in ICR mouse plasma at 10 mg/kg, po measured after 0.5 hrs by LC-MS/MS analysis; format: ADME, organism-based; summary of the method: as §2
[19] = Half life in ICR mouse at 5 mg/kg, iv by LC-MS/MS analysis; format: ADME, organism-based; details: in vivo; summary of the method: as §1
[20] = Drug level in ICR mouse brain at 10 mg/kg, po measured after 0.5 hrs by LC-MS/MS analysis; format: ADME, organism-based; summary of the method: as §2
[21] = Ratio of drug level in ICR mouse brain to plasma at 5 mg/kg, iv measured after 0.5 hrs by LC-MS/MS analysis; format: ADME, organism-based; details: read-out: BPR; summary of the method: as §2
[22] = Cmax in ICR mouse at 10 mg/kg, po by LC-MS/MS analysis; format: ADME, organism-based; parameters: dose 10 mg/kg, route oral; details: in vivo; summary of the method: as §1
[23] = Volume of distribution at steady state in ICR mouse at 5 mg/kg, iv by LC-MS/MS analysis; format: ADME, organism-based; details: in vivo, read-out: Vdss; summary of the method: as §1
[24] = Ratio of drug level in ICR mouse brain to plasma at 10 mg/kg, po measured after 2 hrs by LC-MS/MS analysis; format: ADME, organism-based; details: read-out: BPR; summary of the method: as §2
[25] = Drug level in ICR mouse plasma at 10 mg/kg, po measured after 2 hrs by LC-MS/MS analysis; format: ADME, organism-based; summary of the method: as §2
[26] = Drug level in ICR mouse plasma at 5 mg/kg, iv measured after 2 hrs by LC-MS/MS analysis; format: ADME, organism-based; summary of the method: as §2
[27] = Half life in ICR mouse at 10 mg/kg, po by LC-MS/MS analysis; format: ADME, organism-based; details: in vivo; summary of the method: as §1
[28] = Drug level in ICR mouse brain at 5 mg/kg, iv measured after 2 hrs by LC-MS/MS analysis; format: ADME, organism-based; summary of the method: as §2

Chain of D(2) dopamine receptor (P14416 whole entry): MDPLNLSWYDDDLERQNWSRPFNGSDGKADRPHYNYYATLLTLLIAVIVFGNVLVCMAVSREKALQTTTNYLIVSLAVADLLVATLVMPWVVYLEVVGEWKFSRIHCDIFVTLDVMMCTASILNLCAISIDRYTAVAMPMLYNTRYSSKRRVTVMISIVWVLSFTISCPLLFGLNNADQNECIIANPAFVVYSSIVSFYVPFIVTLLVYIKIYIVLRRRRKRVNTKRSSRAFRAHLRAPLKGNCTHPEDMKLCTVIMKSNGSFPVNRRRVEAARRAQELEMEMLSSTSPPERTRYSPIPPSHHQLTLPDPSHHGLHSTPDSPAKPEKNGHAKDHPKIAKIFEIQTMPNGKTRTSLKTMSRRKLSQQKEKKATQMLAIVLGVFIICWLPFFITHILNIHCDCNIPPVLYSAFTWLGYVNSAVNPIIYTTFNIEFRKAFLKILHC
Chain of 5-hydroxytryptamine receptor 2A (P28223 whole entry): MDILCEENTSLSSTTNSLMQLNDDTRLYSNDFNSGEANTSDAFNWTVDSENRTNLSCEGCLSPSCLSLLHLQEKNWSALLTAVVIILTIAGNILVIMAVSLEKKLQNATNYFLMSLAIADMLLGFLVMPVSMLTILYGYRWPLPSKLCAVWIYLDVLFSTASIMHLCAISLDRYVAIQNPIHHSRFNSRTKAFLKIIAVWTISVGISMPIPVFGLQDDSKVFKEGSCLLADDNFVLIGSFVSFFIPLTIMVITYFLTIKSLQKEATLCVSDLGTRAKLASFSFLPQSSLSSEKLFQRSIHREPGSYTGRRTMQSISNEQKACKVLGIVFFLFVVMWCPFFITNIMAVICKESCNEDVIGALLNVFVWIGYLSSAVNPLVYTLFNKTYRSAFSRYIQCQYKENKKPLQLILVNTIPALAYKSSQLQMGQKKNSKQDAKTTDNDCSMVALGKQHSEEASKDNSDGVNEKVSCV
Chain of D(1B) dopamine receptor (P21918 whole entry): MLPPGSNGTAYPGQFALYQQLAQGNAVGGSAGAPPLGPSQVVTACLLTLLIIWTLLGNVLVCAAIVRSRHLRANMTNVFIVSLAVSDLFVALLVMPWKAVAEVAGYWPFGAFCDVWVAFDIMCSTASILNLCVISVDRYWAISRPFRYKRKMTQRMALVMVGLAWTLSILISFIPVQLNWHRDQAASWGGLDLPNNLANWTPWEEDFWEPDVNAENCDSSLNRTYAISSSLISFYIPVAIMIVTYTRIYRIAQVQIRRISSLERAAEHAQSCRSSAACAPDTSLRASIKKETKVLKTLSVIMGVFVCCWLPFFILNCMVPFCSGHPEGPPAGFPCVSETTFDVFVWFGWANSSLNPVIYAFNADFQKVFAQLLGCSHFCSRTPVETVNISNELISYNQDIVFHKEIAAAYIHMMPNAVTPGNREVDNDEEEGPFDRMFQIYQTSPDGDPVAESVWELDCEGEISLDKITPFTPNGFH
Chain of 5-hydroxytryptamine receptor 2B (P41595 whole entry): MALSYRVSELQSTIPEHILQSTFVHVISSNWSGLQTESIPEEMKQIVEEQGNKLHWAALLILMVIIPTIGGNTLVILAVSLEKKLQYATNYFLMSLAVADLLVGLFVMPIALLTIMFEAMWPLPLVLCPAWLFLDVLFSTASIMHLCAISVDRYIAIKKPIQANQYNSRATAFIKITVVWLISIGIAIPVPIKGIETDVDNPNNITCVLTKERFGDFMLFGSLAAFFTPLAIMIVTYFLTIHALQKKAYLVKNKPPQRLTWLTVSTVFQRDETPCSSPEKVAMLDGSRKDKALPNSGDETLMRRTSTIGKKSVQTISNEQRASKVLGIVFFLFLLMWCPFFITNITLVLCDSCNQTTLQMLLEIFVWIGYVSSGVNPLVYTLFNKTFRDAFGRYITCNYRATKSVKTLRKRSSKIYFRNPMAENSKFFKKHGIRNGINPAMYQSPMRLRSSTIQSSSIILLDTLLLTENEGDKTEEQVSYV
Chain of D(1A) dopamine receptor (P21728 whole entry): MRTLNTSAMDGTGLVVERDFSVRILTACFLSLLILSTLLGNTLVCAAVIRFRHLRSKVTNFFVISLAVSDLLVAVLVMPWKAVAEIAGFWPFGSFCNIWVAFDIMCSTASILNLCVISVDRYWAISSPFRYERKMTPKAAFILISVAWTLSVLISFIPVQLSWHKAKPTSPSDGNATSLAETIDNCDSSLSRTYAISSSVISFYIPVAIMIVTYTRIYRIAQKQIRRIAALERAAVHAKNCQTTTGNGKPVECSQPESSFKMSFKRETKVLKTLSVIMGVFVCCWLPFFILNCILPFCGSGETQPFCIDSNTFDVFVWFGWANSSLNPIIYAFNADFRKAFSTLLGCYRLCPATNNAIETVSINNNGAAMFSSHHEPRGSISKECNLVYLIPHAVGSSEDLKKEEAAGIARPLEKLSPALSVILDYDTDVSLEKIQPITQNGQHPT

CCCN(CCCCNC(=O)c1cc2ccccc2[nH]1)C[C@H]1C[C@@H]1c1cccc(Cl)c1Cl.Cl gave a Ki [1] of 61.7 nM, an EC50 [2] of 2550 nM and a Ki (D(4) dopamine receptor) of 676 nM. For the same compound, the Activity [3] was “Not Active”, the Ki (D(1B) dopamine receptor) was over 5000 nM and the Ki (D(2) dopamine receptor) was 992 nM. The Ki (D(1A) dopamine receptor) was 1120 nM and the Activity [4] was “Active”.

With CCCN(CCCCNC(=O)c1ccc(-c2ccccn2)cc1)C[C@@H]1C[C@H]1c1cc(F)ccc1OC.Cl the Ki [1] was 1120 nM, the AUC(0-t) [5] was 660 ng·h/mL and the Tmax [6] was 15 min. The concentration at 0.5 h [7] was 530 ng/mL, the Kp at 0.5 h [8] was 0.49 and the MRT [9] was 24.9 min. The Ki (D(4) dopamine receptor) was 575 nM, the clearance [10] was 126 mL/min/kg and the concentration at 0.5 h [11] was 446 ng/mL. It also gave a Kp at 2 h [12] of 1.53, a bioavailability [13] of 3.8% and an MRT [14] of 223 min. For the same compound, the concentration at 2 h [15] was 6.57 ng/mL, the IC50 [16] was 14500 nM and the AUC(0-t) [17] was 49.5 ng·h/mL. The Activity [3] was “Not Active”, the concentration at 0.5 h [18] was 16.8 ng/mL and the Ki (D(1B) dopamine receptor) was over 5000 nM. It also gave a Ki (D(2) dopamine receptor) of 1350 nM, a half-life [19] of 26.2 min and a concentration at 0.5 h [20] of 8.21 ng/mL. The Kp at 0.5 h [21] was 1.19, the Cmax [22] was 43.2 ng/mL and the Ki (D(1A) dopamine receptor) was 4900 nM. For the same compound, the Activity [4] was “Active”, the Vd [23] was 3.13 L/kg and the Kp at 2 h [24] was 0.79. For the same compound, the concentration at 2 h [25] was 8.4 ng/mL, the concentration at 2 h [26] was 12.7 ng/mL and the half-life [27] was 158 min. The concentration at 2 h [28] was 19.4 ng/mL.

CCCN(CCCCNC(=O)c1ccc(-c2ccccn2)cc1)C[C@H]1C[C@@H]1c1cccc(Cl)c1Cl.Cl showed a Ki [1] of 44.7 nM, an EC50 [2] of 738 nM and a Ki (D(4) dopamine receptor) of 912 nM. For the same compound, the Activity [3] was “Not Active”, the Ki (D(1B) dopamine receptor) was over 5000 nM and the Ki (D(1A) dopamine receptor) was 2340 nM. For the same compound, the Activity [4] was “Active”.

Compound CCCN(CCCCNC(=O)c1ccc2ccccc2c1)C[C@H]1C[C@@H]1c1cccc(Cl)c1Cl.Cl has a Ki [1] of 138 nM, an EC50 [2] of 3540 nM and a Ki (D(4) dopamine receptor) of 776 nM. The Activity [3] was “Not Active”, the Ki (D(1B) dopamine receptor) was over 5000 nM and the Ki (D(2) dopamine receptor) was 1150 nM. For the same compound, the Ki (D(1A) dopamine receptor) was 1050 nM and the Activity [4] was “Active”.
